Experimental data from ChEMBL document CHEMBL4732211, “Multifunctional agents based on benzoxazolone as promising therapeutic drugs for diabetic nephropathy” (Eur J Med Chem, 2021).
Active and inactive are the calls of the source. No cut-off for these calls is given here.

What was measured:
Mus musculus [1] = assay: Antidiabetic activity in STZ-induced Kunming mouse model of diabetes assessed as improvement in glucose tolerance at 80 mg/kg, po QD administered via gavage and measured for 120 mins by intraperitoneal GTT
[2] = target: Aldo-keto reductase family 1 member A1 (Rattus norvegicus, UniProt P51635); assay: Inhibition of Wistar rat kidney ALR1 assessed as reduction in NADPH oxidation using sodium D-glucuronate and NADPH as substrate preincubated for 10 mins followed by substrate addition and measured for 4 mins by spectrophotometric analysis; assay type: tissue-based
Mus musculus [3] = assay: Antioxidant activity in STZ-induced diabetic Kunming mouse assessed as increase in GSH level in kidney at 80 mg/kg, po administered daily via gavage for 8 weeks and measured at 6 hrs post-final drug dose by microplate reader analysis; assay type: functional
Mus musculus [4] = assay: Antioxidant activity in STZ-induced diabetic Kunming mouse assessed as reduction in liver MDA level at 160 mg/kg, po administered daily via gavage for 8 weeks and measured at 6 hrs post-final drug dose relative to STZ-treated group; assay type: functional; conditions: 1344 h
Mus musculus [5] = assay: Antidiabetic activity in STZ-induced Kunming mouse model of diabetes assessed as reduction in blood glucose level at 160 mg/kg, po administered daily via gavage for 8 weeks and measured at week 4; assay type: functional; conditions: 672 h, time 4 weeks
Mus musculus [6] = assay: Antioxidant activity in STZ-induced diabetic Kunming mouse assessed as reduction in liver MDA level at 80 mg/kg, po administered daily via gavage for 8 weeks and measured at 6 hrs post-final drug dose relative to STZ-treated group; assay type: functional; conditions: 1344 h
Mus musculus [7] = assay: Reno-protective activity in STZ-induced Kunming mouse model of diabetes assessed as reduction in albumin to creatinine ratio at 160 mg/kg, po administered daily via gavage for 8 weeks; assay type: functional; conditions: 1344 h
Mus musculus [8] = assay: Antioxidant activity in STZ-induced diabetic Kunming mouse assessed as reduction in liver MDA level at 80 mg/kg, po administered daily via gavage for 8 weeks and measured at 6 hrs post-final drug dose relative to normal group; assay type: functional; conditions: 1344 h
[9] = Antioxidant activity assessed as DPPH radical scavenging activity at 10 uM after 30 mins by spectrophotometric analysis; assay type: functional
Procedure, shortened: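 DPPH in methanol (1 mL, 0.025 mg/mL) plus methanol 1.9 mL and compound in methanol, final 100, 50 and 10 µM; absorbance at 517 nm. Scavenging % = 1 − (A_sample − A_blank)/A_control, where the blank is compound without DPPH. Trolox reference.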

Mus musculus [10] = assay: Reno-protective activity in STZ-induced Kunming mouse model of diabetes assessed as urinary total protein excretion at 160 mg/kg, po administered daily via gavage for 8 weeks and measured at week 4 relative to control; assay type: functional; conditions: time 4 weeks
Mus musculus [11] = assay: Antidiabetic activity in STZ-induced Kunming mouse model of diabetes assessed as reduction in blood glucose level at 80 mg/kg, po administered QD via gavage for 4 weeks and measured at week 2 to 4; assay type: functional, organism-based; conditions: time 2-4 weeks
Mus musculus [12] = assay: Antioxidant activity in STZ-induced diabetic Kunming mouse assessed as increase in GSH level in kidney at 80 mg/kg, po administered QD via gavage for 4 weeks and measured at 6 hrs post-final drug dose by microplate reader analysis; assay type: functional
Mus musculus [13] = assay: Reno-protective activity in STZ-induced Kunming mouse model of diabetes assessed as reduction in kidney lesions and appearance of normal structure at 80 to 160 mg/kg, po administered daily via gavage for 8 weeks by H and E staining based histological analysis; assay type: functional, organism-based; conditions: dose 80-160 mg/kg
Mus musculus [14] = assay: Antidiabetic activity in STZ-induced Kunming mouse model of diabetes assessed as reduction in blood glucose level at 80 mg/kg, po administered daily via gavage for 8 weeks and measured at week 4; assay type: functional; conditions: 672 h, time 4 weeks
Mus musculus [15] = assay: Reno-protective activity in STZ-induced Kunming mouse model of diabetes assessed as reduction in albumin to creatinine ratio at 80 mg/kg, po administered QD via gavage for 4 weeks; assay type: functional; conditions: 672 h
Mus musculus [16] = assay: Antioxidant activity in STZ-induced diabetic Kunming mouse assessed as rise in liver MDA level at 80 mg/kg, po administered QD via gavage for 4 weeks and measured at 6 hrs post-final drug dose relative to normal group; assay type: functional
[17] = target: Aldo-keto reductase family 1 member B1 (Rattus norvegicus) (UniProt P07943); assay: Noncompetitive inhibition of Wistar rat lens ALR2 at 0.025 mM using varying level of D,L-glyeraldehyde as substrate in presence of NADPH by double reciprocal plot analysis; assay type: tissue-based
Procedure, shortened: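 Rat ALR2 kinetics run under the assay conditions with inhibitor at 10 and 5 nM. Either D,L-glyceraldehyde varied (7.5-0.94 mM) with cofactor 0.025 mM, or NADPH varied (25-3.125) with glyceraldehyde 2.5 mM. Mode assigned from double-reciprocal plots.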

Mus musculus [18] = assay: Antidiabetic activity in STZ-induced Kunming mouse model of diabetes assessed as reduction in blood glucose level at 160 mg/kg, po administered daily via gavage for 8 weeks and measured at week 6; assay type: functional; conditions: 1008 h, time 6 weeks
HEK-293T = assay: Cytotoxicity against human HEK293T cells at 25 to 200 uM measured after 24 hrs by MTT assay; assay type: cell-based; conditions: dose 25-200 µM
Procedure, shortened: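 293T cells seeded at 1×10^5/well and exposed to 25, 50, 100 and 200 for 24 h at 37 °C; viability by MTT kit.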

Mus musculus [19] = assay: Antidiabetic activity in STZ-induced Kunming mouse model of diabetes assessed as reduction in blood glucose level at 80 mg/kg, po administered daily via gavage for 8 weeks and measured at week 8; assay type: functional; conditions: 1344 h

Chain of Aldo-keto reductase family 1 member A1 (P51635 whole entry, looked up): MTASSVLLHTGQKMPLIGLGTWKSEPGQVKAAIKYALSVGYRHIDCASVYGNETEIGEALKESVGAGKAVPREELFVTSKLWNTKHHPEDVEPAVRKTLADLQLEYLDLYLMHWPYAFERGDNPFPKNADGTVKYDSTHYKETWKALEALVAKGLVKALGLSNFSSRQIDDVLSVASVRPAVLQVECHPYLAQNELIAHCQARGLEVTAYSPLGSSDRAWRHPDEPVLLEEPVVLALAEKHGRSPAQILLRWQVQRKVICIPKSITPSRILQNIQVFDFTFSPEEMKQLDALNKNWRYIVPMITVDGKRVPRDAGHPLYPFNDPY

IC50 [2]: 4.9 µM
inhibition [17]: Active
Structure (SMILES): COc1cc(/C=C/c2cccc3c2oc(=O)n3CC(=O)O)ccc1O
Activity (Mus musculus [1]): Active
Activity (Mus musculus [3]): 170%
inhibition in vivo at 160 mg/kg (Mus musculus [4]): 45%
inhibition in vivo at 160 mg/kg (Mus musculus [5]): 23%
inhibition in vivo at 80 mg/kg (Mus musculus [6]): 67%
inhibition in vivo at 160 mg/kg (Mus musculus [7]): 79%
inhibition in vivo at 80 mg/kg (Mus musculus [8]): 16%
Activity [9]: 22.7%
Activity (Mus musculus [10]): 93%
Activity (Mus musculus [11]): Active
Activity (Mus musculus [12]): 150%
Activity (Mus musculus [13]): Active
inhibition in vivo at 80 mg/kg (Mus musculus [14]): 24%
inhibition in vivo at 80 mg/kg (Mus musculus [15]): 57%
Activity (Mus musculus [16]): 15%
inhibition in vivo at 160 mg/kg (Mus musculus [18]): 19%
Activity (HEK-293T): Non-Toxic
inhibition in vivo at 80 mg/kg (Mus musculus [19]): 9%
